Screening data from PubChem.
Hits are enriched below; roughly 3.4% of the tested compounds scored in any of these assays.
ROCK2 blocker – inhibitors of human Rho kinase 2 | O75116 | purified ROCK2, Kinase-Glo ATP depletion luminescence | inhibition, % at 6 µM | hit rate 0.35% among 60,000;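 active means inhibition above the screen-wide mean inhibition plus 3 SD, cut at about 18% in these data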
PKA inh – blocks human protein kinase A activity; P17612; PKA Kemptide phosphorylation, Kinase-Glo ATP luminescence; inhibition, % at 6 µM; hit rate 0.1% among 65,000; AID 524;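 active means inhibition above the screen-wide mean inhibition plus 3 SD, cut at about 21% in these data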
JNK3 inh – JNK3 (human) kinase inhibition; P53779; purified JNK3 kinase activity, HTS; inhibition, % at 8 µM; hit rate 0.61% among 60,000; in the data active means inhibition above about 17%
RORa activator – activates the human nuclear receptor RORA. P35398. CHO-K1 Gal4-RORA LBD luciferase reporter, luminescence; percent increase over mock-subtracted basal signal. activation, % at 10 µM. hit rate 1.5% among 65,000;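 active means activation above the mean of all tested compounds plus 3 SD, cut at about 49% in these data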
WNV NS2B-NS3 inh – blocks West Nile virus NS2B-NS3 protease activity | hit rate 0.18% among 65,000 | z-score (test concentration not listed) | WNV NS2B-NS3 protease, fluorogenic substrate Ex360/Em465; hits give low values | P06935 | AID 577; in the data active means z-score below about -3
SF-1 act – activates the human nuclear receptor SF-1; activation, % at 10 µM; hit rate 1.9% among 65,000; AID 522; CHO-K1 Gal4-SF-1 LBD luciferase reporter; % increase over DMSO SF-1-specific signal; Q13285;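 active means activation above the mean activation of all tested compounds plus 3 SD, cut at about 50% in these data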
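Material: Transient Gal4-SF-1 LBD reporter, CHO-K1 | Input: 4,000 cells/well | Dosing: One dose, 10 µM compound, 1% DMSO | Incubation: 20 h compound treatment, 37 °C | Detection: SteadyLite luciferase luminescence | Evaluation: Percent activation relative to DMSO median and mock-transfected background | Benchmarks: DMSO-treated SF-1-transfected cells as negative, DMSO-treated mock-transfected cells lacking SF-1 as background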
A number is an active result; - = inactive; . = not tested or not shown.

SMILES	ROCK2 blocker	PKA inh	JNK3 inh	RORa activator	WNV NS2B-NS3 inh	SF-1 act
Cc1cccc(-n2ncc3c(NCCN4CCOCC4)ncnc32)c1	-	-	-	-	-	-
COc1ccccc1CN(C(=O)c1ccco1)C(C(=O)NC1CCCC1)c1ccncc1 (stereo not given)	-	-	-	-	-	-
Oc1[nH]c2ccccc2c1C=Nc1ccc2c(c1)OCCO2	-	-	34.5	-	-	-
N#C/C(C(=O)N1CCCCC1)=C1\Nc2ccccc2S1	-	-	-	-	-	50.5
Cc1ccc2cc3c(NC(=O)C(C)C)nn(C)c3nc2c1	-	-	-	-	-	-
COc1ccc(S(=O)(=O)N(C)CC(=O)N2CCC(C(N)=O)CC2)cc1Cl	-	-	-	-	-	-
COC(=O)c1sccc1NC(=O)c1ccc2c(c1)OCO2	.	.	.	.	-	.
Cc1ccc(NC(=O)CC2SCCNC2=O)cc1Cl (stereo not given)	-	-	-	-	-	-
Cn1c(-c2ccc3c(c2)OCO3)cnc1NCc1ccccc1	-	-	-	-	-	67.8
c1ccc2nc3c(nc2c1)c1ccccc1n3CCN1CCOCC1	-	-	18	-	-	91
COc1cc(C2NC(=O)NC(C)=C2C(=O)OCc2ccccc2)ccc1O (stereo not given)	-	-	20.1	-	-	-
Cc1ccsc1C(=O)OCC(=O)Nc1sccc1C(N)=O	-	-	-	-	-	74.5
CCN1C=CC(=C2C(=O)c3ccccc3C2=O)C=C1	-	-	62	-	-	-
CCOC(=O)C1CCCN(CC(=O)Nc2c(C(=O)OC)[nH]c3ccc(Cl)cc23)C1 (stereo not given)	-	-	-	-	-	-
CSc1ccc(-c2cc(=O)c3ccccc3o2)cc1	-	-	-	-	-	63
COc1ccc(C)cc1-n1nnnc1SCC1CCCCO1 (stereo not given)	-	-	-	-	-	-
CCOCCn1c(CN2CCOCC2)nc2c1c(=O)[nH]c(=O)n2C	-	-	-	-	-	-
Cc1cc(C)n2nc(C(=O)OCCOc3ccc(F)cc3)nc2n1	-	-	-	-	-	-
COCc1cc(=O)n2[nH]c(-c3cccc(Br)c3)cc2n1	-	-	-	53	-	-
COc1cc(C(=O)NCC2CCCO2)ccc1OCc1c(C)noc1C (stereo not given)	.	-	.	-	-	-
O=C(NC1CCCCC1)c1cc2nc3c(c(C(F)(F)F)n2n1)CCCC3	-	-	-	-	-	50.4
COc1cc(CC(=O)Nc2sccc2C(N)=O)cc(OC)c1OC	-	-	55.8	-	-	-
CCn1c(=O)cc(SCC(=O)Nc2ccccc2N2CCN(C)CC2)c2ccccc21	-	-	-	-	-	-
CCOC(=O)C1=C(C)NC(=O)NC1c1ccc(OCCO)c(OC)c1 (stereo not given)	-	-	-	-	-	-
Cc1cc(C(=O)OCC(=O)N2CCc3ccccc32)c(C)o1	-	-	-	-	-	54
SMILES	ROCK2 blocker	PKA inh	JNK3 inh	RORa activator	WNV NS2B-NS3 inh	SF-1 act
CCSc1nnc(NC(=O)NCC(F)(F)F)s1	-	-	-	-	-7.8	-
CCCc1cc(=O)n2[nH]c(-c3ccccc3)cc2n1	-	-	-	52.0	-	68.5
c1cc(Nc2ncnc3sccc23)cc(-c2nnc3n2CCCCC3)c1	-	-	-	-	-	-
O=C(Nc1ccc2c(c1)CCC2)c1cnccn1	-	-	-	-	-	55
CC1CCCN(c2nc3ccsc3c(=O)s2)C1 (stereo not given)	.	-	.	60	-	-
COc1ccccc1Nc1nc2ccccc2[nH]1	-	-	-	-	-	66
CCC(C)NC(=O)C1CCN(c2nc(C)cc(C)n2)CC1 (stereo not given)	-	-	-	-	-	-
CCCCNC(=O)COC(=O)c1cc2c(C)nn(-c3ccccc3)c2s1	-	-	-	-	-	-
COc1ccc(-n2nc(C(=O)NCC(=O)N3CCN(c4ccccn4)CC3)c3ccccc3c2=O)cc1	-	-	-	-	-	60
Cc1cccc(/N=C/c2c(O)cc(C)oc2=O)n1	-	-	-	-	-	-
Cc1ccc2nc(C(O)C(O)c3nc4ccc(C)cc4[nH]3)[nH]c2c1 (stereo not given)	.	-	.	-	-	51.0
CCN(CC)c1ccc2c(c1)CCCN2	-	-	-	-	-	-
Cc1ccc(N2C(=O)c3n[nH]c(C)c3C2c2ccco2)cc1 (stereo not given)	-	-	-	67	-	-
Cc1cccc2nc(=S)n(C(=O)c3ccco3)n12	-	-	-	56	-	-
Cc1cccc(OCc2nc(-c3nonc3N)no2)c1C	-	-	-	81.3	-	-
Cc1ccc(C(=O)CSc2nnc(-c3ccco3)n2Cc2ccccc2)cc1	.	-	.	-	-	-
COc1cccc(NC(=O)N(Cc2cc3cc(C)cc(C)c3[nH]c2=O)CC2COCCO2)c1 (stereo not given)	-	-	-	-	-	-
Nc1nonc1-c1noc(CCCN2C(=O)c3ccccc3C2=O)n1	-	-	-	-	-	49.5
COc1ccc(C(=O)Nc2ccc(Cl)c(Cl)c2)c(OC)n1	-	-	-	52	-	-
Cc1ccc(NC(=O)c2c(O)c3ccccc3n(C)c2=O)nc1	.	-	.	-	-	-
Cc1nn2cc(-c3ccc(N)cc3)nc2s1	-	-	-	-	-	88
CCOc1cc(N2CCOCC2)c(OCC)cc1NC(=O)COC(=O)CCc1c[nH]c2ccccc12	-	-	-	-	-	-
CCOC(=O)c1[nH]c2ccccc2c1NC(=O)c1ccc(Br)o1	.	-	.	-	.	-
O=C(NCc1ccccc1)c1n[nH]nc1-c1ccccc1O	-	-	-	-	-	-
Cn1c(=O)c2c(nc(NCCCN3CCOCC3)n2Cc2ccc(Cl)cc2)n(C)c1=O	-	-	-	-	-	-
SMILES	ROCK2 blocker	PKA inh	JNK3 inh	RORa activator	WNV NS2B-NS3 inh	SF-1 act
Cc1nc(-c2ccccc2)nc2[nH]c(=O)n(-c3ccccc3)c(=O)c12	-	-	-	60	-	-
CC(=O)Nc1nc2cc3c(cc2s1)OCO3	-	-	-	72	-	-
CCOc1ccc(NC2c3ccccc3C(=O)N2Cc2ccco2)cc1 (stereo not given)	-	-	-	-	-	-
N#CC(C#N)=c1ccc2c(c1)NC1(CCCCC1)N=2	-	-	-	-	-	-
CCCS(=O)(=O)N1CCCC(C(=O)NCC2CCCO2)C1 (stereo not given)	-	-	-	-	-	-
COc1ccccc1NC(=O)c1cccs1	-	-	-	-	-	-
O=CN1CCN(C(C(=O)NC2CCCC2)c2ccc(Cl)cc2)CC1 (stereo not given)	.	-	.	-	-	-
Cc1occc1C(=O)Nc1ccc2c(c1)OCCO2	-	-	-	-	-	-
COc1cc(C(=O)Nc2nccs2)ccc1OCc1c(C)noc1C	-	-	21.4	-	-	-
Cc1nc2nc(-c3ccccc3)cn2nc1C	.	-	.	-	-	-
CCc1cccc(NC(=O)Nc2cccs2)c1	-	-	-	63	-	-
CCOC1(OCC)N=C(N)C2(C#N)C(c3ccc(NC(C)=O)cc3)C12C#N (stereo not given)	26	-	-	-	-	-
